# Assay results reported in ChEMBL document CHEMBL4251723, “Antibacterial Dimeric Acylphloroglucinols from Hypericum japonicum” (J Nat Prod, 2018).
# What was measured:
# Enterococcus faecalis = experiment: Antibacterial activity against Enterococcus faecalis ATCC 10541; type: functional
# Summary of the method: (§1)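 24 h growth-inhibition (MIC) assay. Final test concentration range was 50−3.13 μg/mL or 2.0−0.05 μg/mL depending on compound. Cefotaxime sodium served as positive control. Each experiment was repeated three times.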
# Staphylococcus aureus = experiment: Antibacterial activity against Staphylococcus aureus […]; type: functional; summary of the method: as §1
# Escherichia coli = experiment: Antibacterial activity against Escherichia coli ATCC 11775; type: functional; details: DSM 30083 = JCM 1649 = ATCC 11775; summary of the method: as §1
# Salmonella typhimurium = experiment: Antibacterial activity against Salmonella typhimurium ATCC 6539; type: functional, Salmonella enterica subsp. enterica serovar Typhimurium; details: Salmonella enterica; summary of the method: as §1
# [1] = target: T1, Pancreatic triacylglycerol lipase (Sus scrofa, UniProt P00591); experiment: Inhibition of porcine pancreatic lipase using p-NPB as substrate pretreated for 15 mins followed by substrate addition measured after 15 mins by spectrophometric method
# T1 sequence (P00591 whole entry): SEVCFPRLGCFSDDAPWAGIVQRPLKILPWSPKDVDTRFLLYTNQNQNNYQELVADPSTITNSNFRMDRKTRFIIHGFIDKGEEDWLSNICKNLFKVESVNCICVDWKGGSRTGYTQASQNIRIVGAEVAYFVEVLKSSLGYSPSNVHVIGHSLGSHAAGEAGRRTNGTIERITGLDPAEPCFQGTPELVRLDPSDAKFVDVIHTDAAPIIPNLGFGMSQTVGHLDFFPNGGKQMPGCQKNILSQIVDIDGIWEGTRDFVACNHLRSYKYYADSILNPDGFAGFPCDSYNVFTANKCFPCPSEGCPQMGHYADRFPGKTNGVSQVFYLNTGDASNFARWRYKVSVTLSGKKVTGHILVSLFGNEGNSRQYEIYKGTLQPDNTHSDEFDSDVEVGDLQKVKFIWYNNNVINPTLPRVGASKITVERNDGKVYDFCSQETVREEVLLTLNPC
SMILES,MIC (Enterococcus faecalis) [µM],MIC (Staphylococcus aureus) [µM],MIC (Escherichia coli) [µM],MIC (Salmonella typhimurium) [µM],IC50 [1] [µM]
C=C(CCC=C(C)C)C(O)Cc1c(O)c(CC2=C(O)C(C)(C)C(O)=C(C(=O)C(C)CC)C2=O)c(O)c(C(=O)C(C)C)c1O (centres undefined),0.8,3.3,0.8,0.8,14.5
CC(C)=CCC/C(C)=C/Cc1c(O)c(CC2=C(O)C(C)(C)C(O)=C(C(=O)C(C)C)C2=O)c(O)c(C(=O)C(C)C)c1O,1.8,1.8,0.9,1.8,–
CC(C)=CCOc1cc(O)c(CC2=C(O)C(C)(C)C(O)=C(C(=O)C(C)C)C2=O)c(O)c1C(=O)c1ccccc1,1.9,1.9,1.9,0.9,–

# Further compounds by falling MIC (Enterococcus faecalis), results first:
MIC (Enterococcus faecalis) [µM],MIC (Staphylococcus aureus) [µM],MIC (Escherichia coli) [µM],MIC (Salmonella typhimurium) [µM],IC50 [1] [µM],SMILES
10.7,85.6,21.4,5.4,–,CC(C)=CCC[C@]1(C)Oc2c(c(O)c(CC3=C(O)C(C)(C)C(O)=C(C(=O)C(C)C)C3=O)c(O)c2C(=O)C(C)C)C[C@H]1O
1.8,1.8,1.8,0.9,–,CCC(C)C(=O)C1=C(O)C(C)(C)C(O)=C(Cc2c(O)cc(OCC=C(C)C)c(C(=O)c3ccccc3)c2O)C1=O (centres undefined)
1.7,3.4,0.9,1.7,8.3,CCC(C)C(=O)C1=C(O)C(C)(C)C(O)=C(Cc2c(O)c(C/C=C(\C)CCC=C(C)C)c(O)c(C(=O)C(C)C)c2O)C1=O (centres undefined)
0.9,1.7,0.9,0.9,–,C=C(CCC=C(C)C)C(O)Cc1c(O)c(CC2=C(O)C(C)(C)C(O)=C(C(=O)C(C)C)C2=O)c(O)c(C(=O)C(C)C)c1O (centres undefined)
0.4,3.3,0.4,3.3,–,CO/N=C(\C(=O)N[C@@H]1C(=O)N2C(C(=O)O)=C(COC(C)=O)CS[C@H]12)c1csc(N)n1 [CEFOTAXIME SODIUM]
